According to ChEMBL document CHEMBL1124235, “3-Phenoxypyridine 1-oxides as anticonvulsant agents” (1988):
The source made the active and inactive calls. The rule behind the calls is not given here.

Assays:
Mus musculus [1] = test: Number of mice falling from an inverted wire mesh during a 1-min test period 20 min after ip administration at a dose of 30 mg/Kg in ataxia (inverted screen test); - denotes 'no animals fell'; assay type: functional, organism-based
How it was run: (§1)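 Mice were dosed ip and placed on an inverted wire mesh 20 min after injection, for a 1-min test. The number of mice that fell per dose group was counted, and a dash means none fell.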

Mus musculus [2] = test: Dose at which mouse exhibited ataxia using the inverted screen procedure at 30 min post administration.; assay type: functional
How it was run: (§2)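 Mice (n = 5 per dose) were scored 30 min after dosing at levels of 10, 30, 100, 300 or >300 mg/kg. They were placed on an inverted wire-mesh square, and impaired mice fall off.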

Mus musculus [3] = test: Increase in spontaneous locomotion activity after intraperitoneal administration in mice at a dose of 30 mg/Kg; assay type: functional
How it was run: (§3)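 After ip injection, spontaneous locomotor activity was recorded automatically over a 1-h period beginning 20 min after dosing, with nine or more mice per dose group. Values are percent change from saline-treated mice.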

Mus musculus [4] = test: Increase in spontaneous locomotion activity after intraperitoneal administration in mice at a dose of 10 mg/Kg; assay type: functional; how it was run: as §3
Mus musculus [5] = test: Dose required to protect Mice against tonic extension produced by maximal electroshock (MES) at 30 min post administration.; assay type: functional; details: 0.5 h, read-out: MED
How it was run: (§4)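 Male Swiss-Webster mice (25–32 g), with food and water before testing, were dosed ip, the compound being in water or suspended in 0.29% Methocel. Doses were counted as free base, at levels of 10, 30, 100, 300 or >300 mg/kg, with n = 5. At 30 min, 90 mA, 1 ms monophasic pulses at 100 Hz were given through ear clips for 0.2 s. Value is the lowest dose protecting ≥2 mice from tonic hind-limb extension.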

Mus musculus [6] = test: Number of mice falling from an inverted wire mesh during a 1-min test period 20 min after ip administration at a dose of 10 mg/Kg in ataxia (inverted screen test); - denotes 'no animals fell'; assay type: functional, organism-based; how it was run: as §1
Mus musculus [7] = test: Number of mice falling from an inverted wire mesh during a 1-min test period 20 min after ip administration at a dose of 100 mg/Kg in ataxia (inverted screen test); 3/9; assay type: functional; how it was run: as §1
Mus musculus [8] = test: Increase in spontaneous locomotion activity after intraperitoneal administration in mice at a dose of 100 mg/Kg; assay type: functional; how it was run: as §3
Mus musculus [9] = test: Dose at which mouse exhibited ataxia using the inverted screen procedure at 30 min post administration; assay type: functional; how it was run: as §2
Mus musculus [10] = test: Dose required to protect Mice against tonic extension produced by maximal electroshock (MES) at 30 min post administration; assay type: functional; details: 0.5 h, read-out: MED; how it was run: as §4
Mus musculus [11] = test: Number of mice falling from an inverted wire mesh during a 1-min test period 20 min after ip administration at a dose of 30 mg/Kg in ataxia (inverted screen test); 1/9; assay type: functional; how it was run: as §1
Mus musculus [12] = test: Number of mice falling from an inverted wire mesh during a 1-min test period 20 min after ip administration at a dose of 100 mg/Kg in ataxia (inverted screen test); - denotes 'no animals fell'; assay type: functional, organism-based; how it was run: as §1
Mus musculus [13] = test: Number of mice falling from an inverted wire mesh during a 1-min test period 20 min after ip administration at a dose of 10 mg/Kg in ataxia (inverted screen test ); - denotes 'no animals fell'; assay type: functional, organism-based; how it was run: as §1
Rattus norvegicus [14] = test: Ataxia produced by […] in rat by po administration at 1 hr post dosing; assay type: functional
How it was run: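 Rats were dosed orally and checked 1.0 h afterwards. Ataxia was judged by visual (subjective) observation, not by rotarod. ED50 was calculated by probit analysis of quantal data from four dose groups of eight rats each, with 95% confidence intervals.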

Mus musculus [15] = test: Ataxia produced by rotarod ataxia test (ROT) in mouse by ip administration at 0.5 hr post dosing
Mus musculus [16] = test: Number of mice falling from an inverted wire mesh during a 1-min test period 20 min after ip administration at a dose of 60 mg/Kg in ataxia (inverted screen test); 6/12; assay type: functional; how it was run: as §1
Mus musculus [17] = test: Anticonvulsant activity by maximal electroshock test(MES) in mouse by ip administration at 0.5 hr postdosing
Mus musculus [18] = test: Anticonvulsant activity by maximal electroshock test(MES) in mouse by po administration at 0.5 hr postdosing
Rattus norvegicus [19] = test: Anticonvulsant activity by maximal electroshock test(MES) in rat by po administration at 1 hr postdosing; assay type: functional
Mus musculus [20] = test: Number of mice falling from an inverted wire mesh during a 1-min test period 20 min after ip administration at a dose of 20 mg/Kg in ataxia (inverted screen test); 1/12; assay type: functional; how it was run: as §1
Mus musculus [21] = test: Number of mice falling from an inverted wire mesh during a 1-min test period 20 min after ip administration at a dose of 40 mg/Kg in ataxia (inverted screen test); 1/12; assay type: functional; how it was run: as §1
Mus musculus [22] = test: Increase in spontaneous locomotion activity after intraperitoneal administration in mice at a dose of 40 mg/kg; assay type: functional; how it was run: as §3
Mus musculus [23] = test: Ataxia produced by rotarod ataxia test (ROT) in mouse by po administration at 0.5 hr post dosing
Mus musculus [24] = test: Increase in spontaneous locomotion activity after intraperitoneal administration in mice at a dose of 60 mg/kg; assay type: functional; how it was run: as §3
Mus musculus [25] = test: Increase in spontaneous locomotion activity after intraperitoneal administration in mice at a dose of 5 mg/Kg; assay type: functional; how it was run: as §3
Mus musculus [26] = test: Increase in spontaneous locomotion activity after intraperitoneal administration in mice at a dose of 20 mg/Kg; assay type: functional; how it was run: as §3
Mus musculus [27] = test: Increase in spontaneous locomotion activity after intraperitoneal administration in mice; at 100 mg/kg; assay type: functional; how it was run: as §3
Mus musculus [28] = test: Increase in spontaneous locomotion activity after intraperitoneal administration in mice at 10 mg/kg; no change; assay type: functional, organism-based; set-up: dose 10 mg/kg; how it was run: as §3
Mus musculus [29] = test: Number of mice falling from an inverted wire mesh during a 1-min test period 20 min after ip administration at given dose in ataxia (inverted screen test) at 100 mg/kg; - denotes 'no animals fell'; assay type: functional, organism-based; set-up: dose 100 mg/kg; how it was run: as §1
Mus musculus [30] = test: Number of mice falling from an inverted wire mesh during a 1-min test period 20 min after ip administration at given dose in ataxia (inverted screen test) at 10 mg/kg; - denotes 'no animals fell'; assay type: functional, organism-based; set-up: dose 10 mg/kg; how it was run: as §1
Mus musculus [31] = test: Number of mice falling from an inverted wire mesh during a 1-min test period 20 min after ip administration at given dose in ataxia (inverted screen test) at 20 mg/kg; - denotes 'no animals fell'; assay type: functional, organism-based; set-up: dose 20 mg/kg; how it was run: as §1
Mus musculus [32] = test: Increase in spontaneous locomotion activity after intraperitoneal administration in mice; 40 mg/kg; assay type: functional; how it was run: as §3
Mus musculus [33] = test: Number of mice falling from an inverted wire mesh during a 1-min test period 20 min after ip administration at given dose in ataxia (inverted screen test) at 40 mg/kg; - denotes 'no animals fell'; assay type: functional, organism-based; set-up: dose 40 mg/kg; how it was run: as §1
Mus musculus [34] = test: Increase in spontaneous locomotion activity after intraperitoneal administration in mice at 20 mg/kg; assay type: functional; how it was run: as §3
Mus musculus [35] = test: Number of mice falling from an inverted wire mesh during a 1-min test period 20 min after ip administration at a dose of 100 mg/Kg in ataxia (inverted screen test); 2/9; assay type: functional; how it was run: as §1

Structure (SMILES): Cc1ccc(Oc2ccccc2)c[n+]1[O-]
- Activity (Mus musculus [1]): Not toxic
- MAD (Mus musculus [2]): 300 mg/kg
- Change (Mus musculus [3]): 96%
- Change (Mus musculus [4]): 32%
- minimal effective dose (Mus musculus [5]): 100 mg/kg
- Activity (Mus musculus [6]): Not toxic
- Activity (Mus musculus [7]): 3
- Change (Mus musculus [8]): 134%

Structure (SMILES): N#Cc1cc[n+]([O-])cc1Oc1ccccc1
- MAD (Mus musculus [9]): 300 mg/kg
- minimal effective dose (Mus musculus [10]): 300 mg/kg

Structure (SMILES): [O-][n+]1cccc(Oc2ccccc2)c1
- MAD (Mus musculus [9]): 300 mg/kg
- Activity (Mus musculus [11]): 1
- Change (Mus musculus [3]): 45%
- Change (Mus musculus [4]): 19%
- Activity (Mus musculus [12]): Not toxic
- Change (Mus musculus [8]): 122%
- Activity (Mus musculus [13]): Not toxic
- minimal effective dose (Mus musculus [10]): 100 mg/kg

Structure (SMILES): [O-][n+]1ccc(C2CCCCC2)c(Oc2ccccc2)c1
- MAD (Mus musculus [9]): 300 mg/kg
- minimal effective dose (Mus musculus [10]): > 300 mg/kg

Structure (SMILES): CCc1cc[n+]([O-])cc1Oc1ccccc1
- MAD (Mus musculus [9]): 100 mg/kg
- minimal effective dose (Mus musculus [10]): 30 mg/kg

Structure (SMILES): O=Cc1cc[n+]([O-])cc1Oc1ccccc1
- MAD (Mus musculus [9]): >300 mg/kg
- minimal effective dose (Mus musculus [10]): 300 mg/kg

Structure (SMILES): CC(C)(C)c1cc[n+]([O-])cc1Oc1ccccc1
- MAD (Mus musculus [9]): 100 mg/kg
- minimal effective dose (Mus musculus [10]): 30 mg/kg

Structure (SMILES): O=c1c2ccccc2oc2c[n+]([O-])ccc12
- MAD (Mus musculus [9]): 300 mg/kg
- minimal effective dose (Mus musculus [10]): > 300 mg/kg

Structure (SMILES): Cc1cc(Oc2ccccc2)c[n+]([O-])c1
- MAD (Mus musculus [9]): 300 mg/kg
- Activity (Mus musculus [1]): Not toxic
- Change (Mus musculus [3]): 186%
- Change (Mus musculus [4]): 87%
- Activity (Mus musculus [6]): Not toxic
- Activity (Mus musculus [12]): Not toxic
- Change (Mus musculus [8]): 228%
- minimal effective dose (Mus musculus [10]): 100 mg/kg

Structure (SMILES): Cc1cc[n+]([O-])cc1Oc1ccc(Cl)cc1
- MAD (Mus musculus [9]): 100 mg/kg
- minimal effective dose (Mus musculus [10]): 100 mg/kg

Structure (SMILES): [O-][n+]1ccc(Cl)c(Oc2ccccc2)c1
- MAD (Mus musculus [9]): 300 mg/kg
- minimal effective dose (Mus musculus [10]): > 300 mg/kg

Structure (SMILES): CC(C)c1cc[n+]([O-])cc1Oc1ccccc1
- MAD (Mus musculus [9]): 100 mg/kg
- minimal effective dose (Mus musculus [10]): 30 mg/kg

Structure (SMILES): Cc1cc[n+]([O-])cc1Oc1ccccc1
- MAD (Mus musculus [9]): 100 mg/kg
- ED50 (Rattus norvegicus [14]): 75 mg/kg
- ED50 (Mus musculus [15]): 76 mg/kg
- Activity (Mus musculus [16]): 6
- ED50 (Mus musculus [17]): 23 mg/kg
- ED50 (Mus musculus [18]): 85 mg/kg
- ED50 (Rattus norvegicus [19]): 11 mg/kg
- Activity (Mus musculus [20]): 1
- Activity (Mus musculus [21]): 1
- Change (Mus musculus [22]): 92%
- ED50 (Mus musculus [23]): 300 mg/kg
- Change (Mus musculus [24]): 63%
- Change (Mus musculus [4]): 55%
- Activity (Mus musculus [6]): Not toxic
- Change (Mus musculus [25]): 12%
- Change (Mus musculus [26]): 75%
- minimal effective dose (Mus musculus [10]): 30 mg/kg

Structure (SMILES): O=C(O)c1cc[n+]([O-])cc1Oc1ccccc1
- MAD (Mus musculus [9]): >300 mg/kg
- minimal effective dose (Mus musculus [10]): > 300 mg/kg

Structure (SMILES): [O-][n+]1ccc(CO)c(Oc2ccccc2)c1
- MAD (Mus musculus [9]): 30 mg/kg
- minimal effective dose (Mus musculus [10]): 300 mg/kg

Structure (SMILES): c1ccc2c(c1)Cc1ccncc1O2
- MAD (Mus musculus [9]): 300 mg/kg
- minimal effective dose (Mus musculus [10]): 100 mg/kg

Structure (SMILES): O=S(=O)(O)O.c1ccc(Oc2cccnc2)cc1
- MAD (Mus musculus [9]): 300 mg/kg
- Change (Mus musculus [27]): 15%
- Activity (Mus musculus [28]): inactive
- Activity (Mus musculus [29]): Not toxic
- Activity (Mus musculus [30]): Not toxic
- Activity (Mus musculus [31]): Not toxic
- Change (Mus musculus [32]): 53%
- Activity (Mus musculus [33]): Not toxic
- Change (Mus musculus [34]): 28%
- minimal effective dose (Mus musculus [10]): 100 mg/kg

Structure (SMILES): COc1ccc(Oc2c[n+]([O-])ccc2C)cc1
- MAD (Mus musculus [9]): 300 mg/kg
- minimal effective dose (Mus musculus [10]): 300 mg/kg

Structure (SMILES): OCc1ccncc1Oc1ccccc1
- MAD (Mus musculus [9]): 300 mg/kg
- minimal effective dose (Mus musculus [10]): 300 mg/kg

Structure (SMILES): Cc1c(Oc2ccccc2)ccc[n+]1[O-]
- MAD (Mus musculus [9]): 300 mg/kg
- Activity (Mus musculus [1]): Not toxic
- Change (Mus musculus [3]): 25%
- Change (Mus musculus [4]): 48%
- Activity (Mus musculus [6]): Not toxic
- Activity (Mus musculus [35]): 2
- Change (Mus musculus [8]): 184%
- minimal effective dose (Mus musculus [10]): 300 mg/kg

Structure (SMILES): Cc1ccc(Oc2c[n+]([O-])ccc2C)cc1
- MAD (Mus musculus [9]): 300 mg/kg
- minimal effective dose (Mus musculus [10]): 300 mg/kg
